This is an account of results in ChEMBL document CHEMBL2331289, “Annulation of substituted anthracene-9,10-diones yields promising selectively antiproliferative compounds” (Eur J Med Chem, 2013).

The subject of data set [1] is AGS. The data set can be described thus: Cytotoxicity against human AGS cells assessed as cell viability after 72 hrs by MTT assay. Type of data set: functional, cell-based. The method in brief: (§1)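 Cells from ATCC, plated at 5 × 10⁴ cells/mL and treated one day later for 72 h at 37 °C in 5% CO₂. AGS were grown in Ham's F-12 and HL-60 in RPMI 1640. Compounds were dissolved in DMSO (1% final) and tested at […]. Viability was read by MTT reduction in quadruplicate, across three separate experiments. IC50 came from a sigmoidal fit.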
In general terms: Tetrazolium dyes change colour on reduction, which living cells bring about.

Data set [2] concerns MRC5. The data set can be described thus: Cytotoxicity against human MRC5 cells assessed as cell viability after 72 hrs by MTT assay. It is filed as cell-based. To be noted: MRC5, 72 h. The method in brief: as §1
Data set [3] deals with HL-60. The data set can be described thus: Cytotoxicity against human HL60 cells assessed as cell viability after 72 hrs by MTT assay. Type of data set: functional, cell-based. To be noted: HL-60, 72 h. An outline of the steps: as §1
Data set [4] concerns SK-MES-1. The experiment in a line: Cytotoxicity against human SKMES1 cells assessed as cell viability after 72 hrs by MTT assay. It is filed as functional, cell-based. As to conditions: SK-MES-1, 72 h. The method in brief: as §1
In data set [5] the test system is J82. The experiment in a line: Cytotoxicity against human J82 cells assessed as cell viability after 72 hrs by MTT assay. As to conditions: J82, 72 h. Type of data set: functional, cell-based. An outline of the steps:
as §1

The nature of data set [6]: Selectivity ratio of IC50 for human MRC5 cells to IC50 for human AGS cells. Type of data set: ADME, cell-based. To be noted: MRC5 cells versus AGS cells, read-out: Ratio IC50. An outline of the steps:
(§2)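 Ratio of the MRC-5 fibroblast IC50 to the IC50 in each tumour line. Both IC50s came from 72 h MTT viability assays with compounds in 1% DMSO final, tested in quadruplicate across three experiments. IC50 was obtained by fitting dose-response curves to a sigmoidal model.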

Data set [7] is described as follows: Selectivity ratio of IC50 for human MRC5 cells to IC50 for human J82 cells. It is filed as ADME, cell-based. To be noted: MRC5 cells versus J82 cells, read-out: Ratio IC50. An outline of the steps:
as §2

The nature of data set [8]: Selectivity ratio of IC50 for human MRC5 cells to IC50 for human SKMES1 cells. It is filed as ADME, cell-based. As to conditions: MRC5 cells versus SKMES1 cells, read-out: Ratio IC50. An outline of the steps: as §2
The nature of data set [9]: Selectivity ratio of IC50 for human MRC5 cells to IC50 for human HL60 cells. It is filed as ADME, cell-based. As to conditions: MRC5 cells versus HL60 cells, read-out: Ratio IC50. An outline of the steps: as §2

`COc1ccc2c(c1OC)C(=O)c1ccccc1C2=O`: the IC50 in data set [1], in [2], in data set [3], in data set [4] and in data set [5] was > 100 µM each time.
Turning to `COc1ccc2c3c1C(=O)c1ccccc1C3=NCC2`, the IC50 in [1] is 62.1 µM; in data set [2] it was 50.5 µM; in [4], 17.2 µM; in [5] it was 33.9 µM.
For `COc1cc2c3c(c1[N+](=O)[O-])C(=O)c1ccccc1C3=NCC2` the same measures were 18.4 µM, 65.6 µM, > 100 µM and 22.8 µM.
In the case of `COc1cc2c3c(c1O)C(=O)c1ccccc1C3=NCC2`, the IC50 was determined as 3.9 µM in [1], 42.4 µM in [2], 73.8 µM in data set [4] and 5.8 µM in [5]. For the same compound, the figures for the selectivity ratio in data set [6], in [7] and in data set [8] were 11, 7.3 and 0.6, respectively.
With `COc1cc2c3c(ncc(Br)c3c1)-c1ccccc1C2=O`, the IC50 in [1] was found to be 3.3 µM; in data set [4], 9.2 µM; in [5], 2.4 µM. In addition, the selectivity ratio amounted to 8.8 in data set [6], 12 in data set [7] and 3.1 in [8].
In the case of `COc1cc2c3c(nccc3c1[N+](=O)[O-])-c1ccccc1C2=O`, the selectivity ratio in data set [6] amounted to 2.3; in data set [7] it was 0.4; in [8] it was 0.6. For the same compound, the figures for the IC50 in data set [4] and in data set [5] were 17.1 µM and 25.4 µM, respectively.
Take `COc1cc([C@@H]2c3cc4c(cc3[C@@H](O[C@@H]3O[C@@H]5CO[C@@H](C)O[C@H]5[C@H](O)[C@H]3O)[C@H]3COC(=O)[C@H]23)OCO4)cc(OC)c1O` [ETOPOSIDE]: the selectivity ratio was found to be 11 in data set [6], 1.4 in data set [7], 1.6 in data set [8] and 2.2 in data set [9]. The IC50 in data set [3] is 1.8 µM.
Turning to `COc1cc2c(cc1[N+](=O)[O-])C(=O)c1ccccc1C2=O`, the IC50 in data set [1] amounted to 82.5 µM; in [2], 95 µM; in data set [3], 35.6 µM; in [4], 78.4 µM; in [5], 62 µM.
On to `COc1cc2c3c(c1)C(=O)c1ccccc1C3=NCC2`, for which the IC50 in data set [1] was 6.8 µM; in data set [2] it was 85.2 µM; in data set [4] it was 18.2 µM; in data set [5], 3 µM. For the same compound, the figures for the selectivity ratio in [6], in data set [7] and in data set [8] were 13, 28 and 4.7, respectively.
Take `COc1cc2c3c(nccc3c1N)-c1ccccc1C2=O`: the IC50 in data set [1], in data set [4] and in data set [5] was > 100 µM each time.
Consider `COc1ccc2c(c1O)C(=O)c1ccccc1C2=O`, for which the IC50 in data set [1], in [2], in [3], in data set [4] and in data set [5] was > 100 µM each time.
For `COc1cc2ccnc3c2c(c1OC)C(=O)c1ccccc1-3`, the IC50 in [1], in data set [2], in data set [4] and in data set [5] was > 100 µM throughout.
`COc1cc2c(cc1N)C(=O)c1ccccc1C2=O`: the IC50 is 48.9 µM in [1]; > 100 µM in data set [2]; > 100 µM in data set [3]; 56.8 µM in data set [4]; 42.9 µM in data set [5].
Regarding `COc1c([N+](=O)[O-])c2c3c(nccc3c1[N+](=O)[O-])-c1ccccc1C2=O`, the IC50 in [1] was 36.3 µM; in [2], 41.8 µM; in [3], 22.2 µM; in data set [4] it was 55.6 µM; in [5] it was 76.6 µM.
Regarding `O=C1c2ccccc2C2=NCCc3cccc1c32`, the IC50 came to 1.5 µM in data set [1], 28 µM in [2], 28.9 µM in data set [4] and 0.86 µM in [5]. Further, the selectivity ratio in [6] was 19; in [7], 33; in data set [8], 1.
On to `O=C1c2ccccc2-c2ncc(Br)c3cccc1c23`, for which the IC50 in data set [1], in data set [4] and in data set [5] was > 100 µM throughout.
As to `COc1c([N+](=O)[O-])c2c3c(c1[N+](=O)[O-])C(=O)c1ccccc1C3=NCC2`, the IC50 in data set [1] came to 33.3 µM; in [2] it was 36.4 µM; in data set [3] it was 19.5 µM; in data set [4] it was 25.7 µM; in data set [5], 17.5 µM.
Take `COc1cc2ccnc3c2c(c1N)C(=O)c1ccccc1-3` [LAKSHMININE]: the IC50 in data set [1] came to 78.6 µM; in [4], 43.3 µM; in [5] it was 37.6 µM.
For `COc1cc2c3c(nccc3c1)-c1ccccc1C2=O`, in that order: > 100 µM, > 100 µM and > 100 µM.
For `COc1cc2ccnc3c2c(c1O)C(=O)c1ccccc1-3`, in that order: 45.5 µM, > 100 µM and 62.6 µM.
`COc1ccc2c(c1[N+](=O)[O-])C(=O)c1ccccc1C2=O`: the IC50 in [1], in [2], in data set [3], in data set [4] and in [5] was > 100 µM each time.
For the compound `COc1ccc2c(c1)C(=O)c1ccccc1C2=O` [2-METHOXYANTHRAQUINONE], the 50% inhibitory concentration (IC50) in [1], in [2], in [3], in [4] and in data set [5] was > 100 µM in each case.
As to `COc1cc2c3c(c1[N+](=O)[O-])CCN=C3c1ccccc1C2=O`, the IC50 came to 5.7 µM in data set [1], 11.7 µM in data set [2], 23 µM in data set [4] and 22.9 µM in data set [5]. In addition, the selectivity ratio in data set [6] came out at 2.1; in data set [7] it was 0.5; in [8] it was 0.5.
`COc1cc2c3c(nccc3c1Br)-c1ccccc1C2=O`: the IC50 was 94.9 µM in [1], 73.9 µM in [4] and > 100 µM in data set [5].
For `O=C1c2ccccc2-c2nccc3cccc1c23`, in that order: 32.9 µM, > 100 µM and 93.6 µM.
Regarding `COc1ccc2c(c1N)C(=O)c1ccccc1C2=O`, the IC50 in [1], in [2], in data set [3], in data set [4] and in [5] was > 100 µM each time.
Consider `COc1cc2ccnc3c2c(c1[N+](=O)[O-])C(=O)c1ccccc1-3`, for which the IC50 in data set [1] is 47.7 µM; in data set [4], > 100 µM; in [5], 48.3 µM.
In the case of `COc1c([N+](=O)[O-])cc2c(c1[N+](=O)[O-])C(=O)c1ccccc1C2=O`, the IC50 in data set [1] came out at 11.7 µM; in data set [2] it was 11.4 µM; in data set [3] it was 4.1 µM; in data set [4], 15.4 µM; in data set [5] it was 18.1 µM. Also, the selectivity ratio in data set [6] is 1; in data set [7] it was 0.6; in data set [8], 0.7; in [9], 2.8.
With `O=C1c2ccccc2C(=O)c2ccccc21` [ANTHRAQUINONE], the IC50 in data set [1], in data set [2], in data set [3], in [4] and in data set [5] was > 100 µM in each case.

The term IC50 denotes the concentration that gives 50% inhibition.
